The values that follow come from ChEMBL document CHEMBL1139358, “Potent and orally bioavailable CCR4 antagonists: Synthesis and structure-activity relationship study of 2-aminoquinazolines” (Bioorg Med Chem, 2009).

Structures are written as SMILES.

In series [1] the target is T1, C-C chemokine receptor type 4 (Homo sapiens) (UniProt P51679).
T1 sequence (whole entry): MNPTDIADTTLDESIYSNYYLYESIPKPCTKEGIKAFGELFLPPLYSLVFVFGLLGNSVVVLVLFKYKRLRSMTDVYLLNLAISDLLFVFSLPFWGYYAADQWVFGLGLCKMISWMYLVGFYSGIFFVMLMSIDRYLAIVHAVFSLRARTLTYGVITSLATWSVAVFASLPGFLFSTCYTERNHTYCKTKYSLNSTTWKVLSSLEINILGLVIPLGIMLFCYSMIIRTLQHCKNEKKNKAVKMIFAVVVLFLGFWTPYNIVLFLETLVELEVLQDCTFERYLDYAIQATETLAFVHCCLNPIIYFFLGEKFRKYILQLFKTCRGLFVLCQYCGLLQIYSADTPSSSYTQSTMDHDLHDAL
Kind of series: Antagonist activity at human CCR4 receptor expressed in mouse B300-19 cells assessed as CCL22-induced [35S]GTPgammaS binding at 1 uM. It counts as functional, cell-based. The essentials: (§1)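 B300-19 pre-B cell membranes stably expressing human CCR4 (1 µg protein/well), incubated 1.5 h at 25 °C with 150 pM [35S]GTPγS, 2 µM GDP, 3 nM MDC (CCL22), WGA SPA beads, in HEPES-NaOH pH 7.05, NaCl, MgCl2, BSA buffer. Scintillation counting. Percent inhibition from no-compound and no-CCL22 control wells. Duplicate wells, four test concentrations.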

Series [2] addresses T2, C-C chemokine receptor type 4 (Homo sapiens, UniProt P51679).
T2 sequence (P51679 whole entry): T1 sequence (whole entry)
Kind of series: Antagonist activity at human CCR4 receptor expressed in mouse B300-19 cells assessed as CCL22-induced [35S]GTPgammaS binding. The class given is functional, cell-based. The essentials: as §1

In series [3] the test system is Mus musculus. The series can be described thus: Antiinflammatory activity against oxazolone-induced contact hypersensitivity in BALB/c mouse model of acute dermatitis assessed as inhibition of ear swelling at 30 mg/kg, sc qd. The class given is functional. The settings on record: route subcutaneous. Summed up:
(§2)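 Female BALB/c mice, 7 weeks, n = 5, sensitized with 3% oxazolone in ethanol on the shaved abdomen. Challenged on day 6 with 1% oxazolone on the right ear. Ear thickness gauged 20 h after challenge. Twice-daily dosing was given 30 min before and 8 h after challenge. Single doses were given after challenge only (8 h or 12 h). Percent inhibition of swelling calculated against control and vehicle groups.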

The subject of series [4] is Mus musculus. The series can be described thus: Antiinflammatory activity against oxazolone-induced contact hypersensitivity in BALB/c mouse model of acute dermatitis assessed as inhibition of ear swelling at 100 mg/kg, po qd. The class given is functional. The essentials:
as §2

A short description of series [5]: Cmax in BALB/c mouse at 100 mg/kg, po administered as single dose. On the set-up: dose 100 mg/kg, route oral. It counts as ADME, organism-based. The settings on record: in vivo.
Series [6] relates to Mus musculus. Kind of series: Antiinflammatory activity against oxazolone-induced contact hypersensitivity in BALB/c mouse model of acute dermatitis assessed as inhibition of ear swelling at 30 mg/kg, po qd. It counts as functional. Summed up:
as §2

The test system of series [7] is Mus musculus. Kind of series: AUC (0 to 24 hrs) in BALB/c mouse at 30 mg/kg, po administered as single dose. The class given is ADME, organism-based, Plasma. The arrangement: time < 24 hr, dose 30 mg/kg, route oral. Conditions: in vivo.
Series [8] is described as follows: Tmax in BALB/c mouse at 30 mg/kg, po administered as single dose. It counts as ADME, organism-based. The arrangement: dose 30 mg/kg, route oral. The settings on record: in vivo.
Series [9] concerns Mus musculus. The series can be described thus: Antiinflammatory activity against oxazolone-induced contact hypersensitivity in BALB/c mouse model of acute dermatitis assessed as inhibition of ear swelling at 10 mg/kg, po qd. The class given is functional. The essentials: as §2
The test system of series [10] is Mus musculus. The series can be described thus: AUC (0 to 24 hrs) in BALB/c mouse at 100 mg/kg, po administered as single dose. The class given is ADME, organism-based, Plasma. The arrangement: time < 24 hr, dose 100 mg/kg, route oral. Conditions: in vivo.
A short description of series [11]: Cmax in BALB/c mouse at 30 mg/kg, po administered as single dose. It counts as ADME, organism-based. The arrangement: dose 30 mg/kg, route oral. The settings on record: in vivo.
Series [12] is described as follows: Tmax in BALB/c mouse at 100 mg/kg, po administered as single dose. It counts as ADME, organism-based. On the set-up: dose 100 mg/kg, route oral. Conditions: in vivo.
Series [13] relates to Mus musculus. The series can be described thus: Antiinflammatory activity against oxazolone-induced contact hypersensitivity in BALB/c mouse model of acute dermatitis assessed as inhibition of ear swelling at 30 mg/kg, sc bid. Conditions: route subcutaneous. It counts as functional. The essentials:
as §2

The nature of series [14]: Antagonist activity at human CCR4 receptor expressed in mouse B300-19 cells assessed as CCL22-induced chemotaxis.
Series [15] can be described thus: Antagonist activity at mouse CCR4 receptor expressed in mouse B300-19 cells assessed as CCL22-induced chemotaxis.
Series [16] relates to Mus musculus. Kind of series: Antiinflammatory activity against oxazolone-induced contact hypersensitivity in BALB/c mouse model of acute dermatitis assessed as inhibition of ear swelling at 30 mg/kg, po bid. The class given is functional. The essentials:
as §2

Series [17] deals with T3, C-C chemokine receptor type 4 (Mus musculus) (UniProt P51680).
T3 sequence (whole entry): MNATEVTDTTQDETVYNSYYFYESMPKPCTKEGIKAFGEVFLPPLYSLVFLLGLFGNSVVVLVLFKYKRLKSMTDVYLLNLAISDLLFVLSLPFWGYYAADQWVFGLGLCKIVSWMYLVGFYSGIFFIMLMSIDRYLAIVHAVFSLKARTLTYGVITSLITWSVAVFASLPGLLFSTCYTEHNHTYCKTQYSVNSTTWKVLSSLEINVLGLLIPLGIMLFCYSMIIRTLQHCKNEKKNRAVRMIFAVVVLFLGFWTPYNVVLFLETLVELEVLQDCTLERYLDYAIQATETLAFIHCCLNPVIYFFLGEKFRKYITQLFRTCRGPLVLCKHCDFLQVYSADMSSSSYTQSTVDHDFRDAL
The series can be described thus: Antagonist activity at mouse CCR4 receptor expressed in mouse B300-19 cells assessed as CCL22-induced chemotaxis at 1 uM. It counts as functional, cell-based. The essentials: (§3)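 Stable CCR4 transfectants of B300-19 cells (human or mouse receptor) at 5 × 10^6 cells/mL in RPMI 1640 with 0.1% BSA, pretreated with test compound. Cells placed above 5-µm polycarbonate filters, with 3 nM human (human CCR4 cells) or 1 nM mouse (mouse CCR4 cells) CCL22 below. Migration for 3 h at 37 °C, 5% CO2. Migrated cells quantified by ATP bioluminescence. Triplicates, four concentrations.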

The target in series [18] is T1, C-C chemokine receptor type 4 (Homo sapiens). Kind of series: Antagonist activity at human CCR4 receptor expressed in mouse B300-19 cells assessed as CCL22-induced chemotaxis at 1 uM. It counts as functional, cell-based. Summed up: as §3
The subject of series [19] is Mus musculus. The series can be described thus: Antiinflammatory activity against oxazolone-induced contact hypersensitivity in BALB/c mouse model of acute dermatitis assessed as inhibition of ear swelling at 100 mg/kg, po bid. It counts as functional. Summed up:
as §2

The term inhibition denotes the share of the control response that was lost under treatment. As to `COc1cc2nc(N3CCC(N4CCCC(CO)C4)CC3)nc(NS(=O)(=O)c3ccc(Cl)cc3)c2cc1OC` (stereo not given), the inhibition in series [1] came out at 5%.
Take `COc1cc2nc(N3CCC(N4CCCC(CO)C4)CC3)nc(NC3CCS(=O)(=O)CC3)c2cc1OC` (stereo not given): the inhibition in series [1] was 0%.
With `COc1cc2nc(N3CCC(N4CCCC(CO)C4)CC3)nc(NC3CCOCC3)c2cc1OC` (stereo not given), the inhibition in series [1] came out at 4%.
The IC50 is the concentration that gives 50% inhibition. For `COCC1CCCN(C2CCN(c3nc(Nc4ccc(Cl)cc4)c4cc(OC)c(OC)cc4n3)CC2)C1` (stereo not given), in series [2], the IC50 was found to be 0.052 µM.
As usually defined, the inhibition in vivo is the percentage by which the read-out fell short of the control. By Cmax is commonly meant the highest concentration seen after dosing. What is called AUC is concentration integrated over time. A higher AUC goes with more exposure. As usually defined, the Tmax is the time at which the peak concentration occurs. Regarding `COc1cc2nc(N3CCC(N4CCCC(CO)C4)CC3)nc(Nc3ccc(Cl)cc3)c2cc1OC` (stereo not given), the values for the inhibition in vivo at 30 mg/kg in series [3] and in [6] were 44% and 17%, respectively. In series [4], the inhibition in vivo at 100 mg/kg was 39%. Also, the Cmax in series [5] came out at 262 ng/mL; in series [11], 139 ng/mL. The AUC in series [7] came out at 1010 ng·h/mL; in [10] it was 1750 ng·h/mL. In addition, in [2], the IC50 was 0.019 µM. The Tmax in series [8] and in [12] was 2 h throughout. The inhibition in vivo at 10 mg/kg in [9] is 13%.
With `COc1cc2nc(N3CCC(N4CCCC(OC)C4)CC3)nc(Nc3ccc(Cl)cc3)c2cc1OC` (stereo not given), the IC50 in series [2] was 0.1 µM.
In the case of `COc1cc2nc(N3CCC(N4CCCC(O)C4)CC3)nc(Nc3ccc(Cl)cc3)c2cc1OC` (stereo not given), the IC50 in series [2] came to 0.048 µM.
For `COc1cc2nc(N3CCC(N4CCCC4)CC3)nc(Nc3ccc(Cl)cc3)c2cc1OC`, the inhibition in vivo at 30 mg/kg in series [13] worked out at 43%; in series [16], 2%. Further, the IC50 in series [14] was 0.11 µM; in series [15], 0.13 µM.
In the case of `COc1cc2nc(N3CCC(N4CCCCC4)CC3)nc(NC3CCCCCC3)c2cc1OC`, the inhibition in vivo at 30 mg/kg in [16] came to 2%.
Take `COc1cc2nc(N3CCC(N4CCCC(CO)C4)CC3)nc(NC3CCCCCC3)c2cc1OC` (stereo not given): the IC50 in [2] stood at 0.03 µM. Further, the inhibition in vivo at 30 mg/kg in [16] was 11%.
With `COc1cc2nc(N3CCC(N4CCCC(CO)C4)CC3)nc(C(=O)c3ccc(Cl)cc3)c2cc1OC` (stereo not given), in [1], the inhibition stood at 42%.
For `COc1cc2nc(N3CCC(N4CCCC(CO)C4)CC3)nc(NC(=O)c3ccc(Cl)cc3)c2cc1OC` (stereo not given), the inhibition in series [1] was 11%.
Regarding `COc1cc2nc(N3CCC(N4CCCC(CO)C4)CC3)nc(-c3ccc(Cl)cc3)c2cc1OC` (stereo not given), in [2], the IC50 is > 1 µM.
On to `COc1cc2nc(N3CCC(N4CCCC(CO)C4)CC3)nc(NCCCc3ccc(Cl)cc3)c2cc1OC` (stereo not given), for which the IC50 in series [2] was found to be 0.18 µM.
For `COc1cc2nc(N3CCC(N4CCCC(CO)C4)CC3)nc(NCc3ccc(Cl)cc3)c2cc1OC` (stereo not given), the IC50 in series [2] stood at 0.087 µM.
With `COc1cc2nc(N3CCC(N4CCCC(CO)C4)CC3)nc(C(O)c3ccc(Cl)cc3)c2cc1OC` (stereo not given), in series [1], the inhibition stood at 7%.
In the case of `COc1cc2nc(N3CCC(N4CCOC(CO)C4)CC3)nc(Nc3ccc(Cl)cc3)c2cc1OC` (stereo not given), the inhibition in series [17] stood at 50%. In [2], the IC50 came out at 0.1 µM.
In the case of `COc1cc2nc(N3CCC(N4CCCC(CO)C4)CC3)nc(N3CCc4cc(Cl)ccc43)c2cc1OC` (stereo not given), the inhibition in [1] was determined as 40%.
Consider `COc1cc2nc(N3CCC(N4CCCC(CO)C4)CC3)nc(N(C)CCc3ccc(Cl)cc3)c2cc1OC` (stereo not given), for which the inhibition in [1] stood at 23%.
Take `COc1cc2nc(N3CCC(N4CCCC(CO)C4)CC3)nc(NCCc3ccc(Cl)cc3)c2cc1OC` (stereo not given): the IC50 in [2] was found to be 0.061 µM. In series [18], the inhibition was 43%.
Consider `COc1cc2nc(N3CCC(N4CCCC4)CC3)nc(NC3CCCCCC3)c2cc1OC`, for which, in series [3], the inhibition in vivo at 30 mg/kg amounted to 39%. The inhibition in vivo at 100 mg/kg in [19] is 8%. Further, the IC50 in series [14] is 0.2 µM; in [15] it was 0.13 µM.
